Jurkat tox 60K: cytotoxicity toward Jurkat T cells, primary screen, cytotoxicity control, cell-based, Jurkat E6.1, 60K MLSMR library | Jurkat E6.1 viability, ATP luminescence, 48 h | 56,000 compounds, 1.2% hits | inhibition, % at 4 µM;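 active = inhibition above the mean inhibition of all tested compounds plus 3 SD, cut at about 28% in these data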
SF1 activator: activators of human SF-1, primary screen, cell-based, CHO-K1, Gal4-SF-1 LBD, luciferase luminescence | activation, % at 10 µM | CHO-K1 Gal4-SF-1 LBD luciferase reporter; % increase over DMSO SF-1-specific signal | AID 522, 2006 | 65,000 compounds, 1.9% hits;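 active = activation above the mean activation of all tested compounds plus 3 SD, cut at about 50% in these data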
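Test system: CHO-K1 cells co-transfected with Gal4 DBD–human SF-1 LBD, 5xGal4 luciferase reporter. Quantity: 4,000 cells per well. Compound: 10 µM only. Incubation: compound added 1 h post-seeding, 20 h exposure at 37 °C, 5% CO2. Detection: SteadyLite luciferase luminescence. Replication: one test per compound.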
RORA act: activators of orphan receptor RORA, primary screen, cell-based, luminescence | CHO-K1 Gal4-RORA LBD luciferase reporter; percent increase over mock-subtracted basal signal | activation, % at 10 µM | 65,000 compounds, 1.5% hits | AID 560, 2006;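 active = activation above the mean of all tested compounds plus 3 SD, cut at about 49% in these data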;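 note: 0% = DMSO-treated RORA cells and 100% = added signal equal to DMSO minus mock-transfected cells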
Target sequence (P35398 whole entry, looked up, the tested form may be a part): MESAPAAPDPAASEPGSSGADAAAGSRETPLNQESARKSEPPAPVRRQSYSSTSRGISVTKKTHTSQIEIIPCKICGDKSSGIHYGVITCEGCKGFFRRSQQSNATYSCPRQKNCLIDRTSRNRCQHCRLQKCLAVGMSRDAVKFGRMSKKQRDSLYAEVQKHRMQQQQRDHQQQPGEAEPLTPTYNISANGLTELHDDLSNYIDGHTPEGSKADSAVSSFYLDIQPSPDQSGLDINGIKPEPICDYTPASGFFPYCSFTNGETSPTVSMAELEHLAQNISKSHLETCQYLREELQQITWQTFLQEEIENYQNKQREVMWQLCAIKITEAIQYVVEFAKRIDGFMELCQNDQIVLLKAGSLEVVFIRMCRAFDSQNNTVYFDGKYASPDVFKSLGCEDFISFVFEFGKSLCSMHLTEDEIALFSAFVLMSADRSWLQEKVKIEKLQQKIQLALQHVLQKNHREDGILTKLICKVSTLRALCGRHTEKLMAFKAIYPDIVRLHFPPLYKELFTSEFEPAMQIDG
MT1-MMP txn act: MT1-MMP promoter reporter activation – cell-based, luciferase luminescence, primary screen | HT1080 MT1-MMP promoter luciferase reporter, overnight; hits give high values | activation factor at 10 µM | 86,000 compounds, 0.16% hits | AID 750, 2007;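 active = activation factor of at least 2 for MT1-MMP transcription at 10 µM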
HEK293 NFkB inh: inhibitors of PMA/ionomycin-induced NF-kB reporter, primary screen, antigen receptor NF-kB inhibitor project, cell-based, HEK-293 luciferase reporter, luminescence; HEK-293 NF-kB luciferase reporter; inhibition, % at 3 µM; 62,000 compounds, 0.21% hits; AID 465, 2006;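 active = inhibition above the mean of all tested compounds plus 3 SD, cut at about 40% in these data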;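 note: 0% = stimulated DMSO wells and 100% = 10 µM reference inhibitor 5653914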
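Material: HEK-293 cells with stable firefly luciferase reporter driven by four HIV NF-kB elements / Also added: PMA plus ionomycin mix as NF-kB-activating stimulus / Compound dosing: 3 µM once, 0.30% DMSO / Times: 1 h pretreatment, 16 h stimulation, 37 °C / Signal: luminescence / Evaluation: per-plate % inhibition versus controls / Benchmarks: DMSO and 10 µM reference inhibitor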
* hit, by the source's call; / = not tested or not shown. Rows were chosen to be rich in hits. Some 2.9% of all compounds tested hit in one or more screens of this group.

SMILES	Jurkat tox 60K	SF1 activator	RORA act	MT1-MMP txn act	HEK293 NFkB inh
N#C/C(=C/c1ccc(N2CCCCCC2)o1)c1cccc(F)c1	/	/	/	1.8	/
O=C(Nc1nnc(Cc2ccccc2)s1)c1ccco1	/	/	/	1.6	/
Cc1cc(C(=O)NC2=NCCS2)cs1	-8.4	53.0*	42.8	0.9	-47.2
Nc1nnc(-c2cc3ccccc3oc2=O)s1	3.7	54.8*	42.3	1.8	3.4
CC(C)(C)C(=O)Nc1ccc(-c2cn3ccsc3n2)cc1	6.9	-32.9	-31.6	0.2	11.8
Cc1ncsc1C(=O)Nc1nc2c(s1)CC(C)CC2 (stereo not drawn)	4.0	61.7*	55.9*	1.1	-26.6
COc1ccc(-n2c(SCC(=O)Nc3nc(C)cs3)nnc2-c2ccoc2C)cc1	/	/	/	2.2*	/
COC(=O)CNc1c(-c2ccccn2)nc2ccc(Br)cn12	/	69.3*	59.8*	0.5	-28.0
Nc1nc(-c2ccccc2)nc(-c2ccccc2O)n1	0.5	26.5	-0.6	1.2	3.1
CCOC(=O)C(C)Oc1cccc2c(=O)n(CC(=O)NCc3ccc4c(c3)OCO4)ccc12 (stereo not drawn)	86.9*	-83.1	47.8	/	34.0
CCOC(=O)C1=C(C)N(CCCCCC(=O)O)C(=O)NC1c1cccc(Cl)c1Cl (stereo not drawn)	/	/	/	1.2	/
COCCn1c(SCc2cccnc2)nnc1-c1ccco1	-8.4	5.3	-12.5	1	12.3
Clc1ccc(-c2cn3c(n2)CCC3)cc1	/	72.5*	21.6	1.7	/
Nc1nc2ccccc2n1C(=O)CCc1ccccc1	15.1	67.3*	45.2	1.9	-25.0
CCCCCCCCOC(=O)CCn1[nH]c(=O)c2ccccc2c1=O	/	/	/	1	/
C=CCSc1nc2ccccc2c(=O)[nH]1	-0.3	13.4	-15.1	1.1	4.8
CNc1sc(C(=O)c2cccs2)c(N)c1-c1nc2ccccc2s1	4.3	79.3*	32.5	1.9	-43.3
COC(=O)c1[nH]c2c(c1C)C(=O)CCC2	4.5	1.0	-32.3	1.1	14.0
S=C(c1ccc(-c2ccccc2Cl)o1)N1CCOCC1	1.3	37.4	54.3*	1.7	-23.5
CCC(=O)Nc1nnc(-c2ccco2)o1	-3.9	3.8	4.0	1.1	2.7
Clc1ccc(SCc2cn3ccsc3n2)cc1	/	57.7*	30.3	1.9	/
CCN(CCCNC(=O)C1CCCN(S(=O)(=O)c2cnc[nH]2)C1)c1ccccc1 (stereo not drawn)	5.2	-1.2	-11.5	1	13.6
COc1ccc(C2=NOC(C(=O)NCc3ccc(F)cc3)C2)cc1OC (stereo not drawn)	93.3*	3.3	-4.5	0.6	33.2
O=c1oc2ccccc2cc1-c1nnc(NCc2ccco2)s1	/	/	/	1.6	/
COc1ccc2nc(NC(=O)CSc3nnc(-c4ccoc4C)n3C)sc2c1	-2.4	-6.8	107.4*	1.5	-6.9
SMILES	Jurkat tox 60K	SF1 activator	RORA act	MT1-MMP txn act	HEK293 NFkB inh
O=C(Nc1ccc(Cl)cn1)c1cccc(F)c1	84.8*	95.2*	105.0*	0.9	-1.8
O=C(c1cc(-c2ccc(O)cc2)on1)N1CCc2ccccc2C1	44.8*	48.1	13.2	1.2	-5.2
Cc1cc(C(F)F)nn1CC(=O)NCc1ccccc1F	/	/	/	1.1	/
Cc1csc(NC(=O)CSc2nnc(-c3ccoc3C)o2)n1	4.4	29.6	60.6*	1.3	-1.5
Cc1cccc(NC(=O)c2cnc3n(c2=O)CCS3)c1	7.2	24.4	75.8*	1.6	-21.1
Cc1ccc2cc(C#N)c(NCc3ccco3)nc2c1	12.4	-0.2	8.3	0.9	15.9
Cc1csc(NC(=O)c2ccoc2C)n1	3.4	56.1*	37.5	1.5	0.7
COc1ccccc1S(=O)(=O)Cc1ccc(C(=O)N2CCN(c3cccc(Cl)c3)CC2)o1	80.8*	19.0	40.4	1	17.0
CCOC(=O)CNc1c(-c2ccccc2)nc2ccc(Cl)cn12	/	/	/	1.3	/
O=C(c1ccc2nc(N3CCOCC3)sc2c1)N1CCN(C(=O)c2ccco2)CC1	-0.4	-2.8	-9.7	1.1	2.2
CC(=O)Cc1nsc(Nc2ccc3c(c2)OCCO3)n1	/	67.4*	121.8*	1.7	-22.3
CCCCNC(=O)c1cc(-c2ccc(OC)c(OC)c2)on1	-2.3	-0.1	0.8	1.1	2.8
Cc1cccc(Cn2c(=O)n(CCCC(=O)NCc3ccco3)c(=O)c3ccccc32)c1	71.0*	33.6	54.6*	1.1	15.5
Cn1c(C(=O)N2CCCc3ccccc32)cc2sccc21	-3.6	-11.7	8.3	1.2	10.4
Nc1nonc1-c1nc2ccccc2n1CC(=O)NC1CCCC1	2.1	-4.8	-17.0	1	19.9
Cc1ccc(-n2nnnc2SCn2nnc3ccccc3c2=O)cc1	/	/	/	1.4	/
O=C(NC1=NCCS1)Nc1ccccc1	0.0	86.3*	44.4	1.2	-29.8
CC(C)Nc1nc(NC(C)C)nc(N(C#N)CCOc2ccc(Cl)cc2Cl)n1	/	/	/	1.3	/
COc1ccc(OC)c(C2C(C#N)=C(N)Oc3cc(N)ccc32)c1 (stereo not drawn)	-1.2	7.5	-23.4	1	15.4
O=c1c2ccccc2nnn1CSc1nnc(-c2cccs2)n1Cc1ccccc1	28.5*	4.0	-4.5	/	-21.3
COC(=O)c1ccc(Cl)c(NS(=O)(=O)c2ccc3c(c2)OCCO3)c1	57.8*	22.9	38.1	0.9	9.6
c1ccc2sc(-c3ccc4c(c3)OCO4)nc2c1	10.2	-37.4	-24.7	0.8	-11.9
OC(c1ccccc1)(c1ccc(F)cc1)C(c1ccccc1)N1CCOCC1 (stereo not drawn)	/	/	/	1.1	/
O=C(Nc1ccc2c(c1)OCO2)c1cnc2n(c1=O)CCS2	-0.1	62.3*	36.3	1.3	-34.9
O=C(NCCC1=CCCCC1)c1cnc2n(c1=O)CCS2	-4.5	51.3*	33.5	1.7	-23.2
SMILES	Jurkat tox 60K	SF1 activator	RORA act	MT1-MMP txn act	HEK293 NFkB inh
N#Cc1c(NC(=O)CSc2ncn[nH]2)sc2c1CCCCC2	18.7	-88.2	-87.9	/	54.0*
Cc1cc(C(=O)CSc2nnc(-c3cccs3)n2Cc2ccccc2)c(C)n1C	8.1	-5.4	-29.3	1.2	4.8
COc1ccc(NC(=O)c2ccco2)c(OC)c1	0.5	48.4	29.5	1.6	6.7
CC1CCN(c2nc3ccc(C(=O)O)cc3s2)CC1	3.7	-93.7	-92.3	/	82.8*
CC1(C)CC(NCc2ccc3c(c2)OCO3)CCO1 (stereo not drawn)	/	/	/	1.1	/
c1cn2cc(CSC3CCCCC3)nc2s1	4.3	59.6*	29.9	1.4	-19.6

Screens from PubChem.
